≈ marks a conversion by molar mass, not a printed value.
Key:
[1] = test system: Staphylococcus aureus; test: Antibacterial activity against tetracycline-susceptible Staphylococcus aureus ATCC 13709 Smith isolate SA100; type: functional
How it was run: (§1)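 Broth microdilution MIC following CLSI methods in cation-adjusted Mueller Hinton broth, prepared fresh and held at 4 °C before testing. Defibrinated horse blood added to the medium where appropriate. Runs accepted when quality control ranges for comparator antibiotics and ATCC QC strains were met.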

[2] = test system: Staphylococcus aureus; test: Antibacterial activity against tetracycline-resistant Staphylococcus aureus isolate SA161 expressing TetM gene; type: functional; how it was run: as §1
[3] = test system: Staphylococcus aureus; test: Antibacterial activity against tetracycline-resistant Staphylococcus aureus isolate SA158 expressing TetK gene; type: functional
[4] = test system: Streptococcus pneumoniae; test: Antibacterial activity against Streptococcus pneumoniae ATCC 49619 isolate 106; type: functional
How it was run: (§2)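 MIC by broth microdilution in liquid medium per CLSI, in cation-adjusted Mueller Hinton broth made fresh and held at 4 °C before testing. Horse blood (defibrinated) added to the medium where appropriate. Runs were accepted only when the comparator antibiotics and ATCC QC strains fell within their recommended ranges.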

[5] = test system: Streptococcus pneumoniae; test: Antibacterial activity against tetracycline-resistant Streptococcus pneumoniae isolate 160 expressing tetM gene; type: functional
[6] = test system: Escherichia coli; test: Antibacterial activity against Escherichia coli ATCC 25922 isolate 107; type: functional; how it was run: as §2
[7] = test system: Escherichia coli; test: Antibacterial activity against Escherichia coli isolate EC155 expressing tetA gene; type: functional; how it was run: as §2
[8] = test system: Klebsiella pneumoniae; test: Antibacterial activity against Klebsiella pneumoniae ATCC 13883; type: functional; how it was run: as §2
[9] = test system: Staphylococcus aureus; test: Antibacterial activity against Staphylococcus aureus ATCC 13709 infected in CD-1 mouse assessed as increase in survival at 3 mg/kg, iv administered as single dose 1 hr post infection measured after 48 hrs post infection; type: functional
How it was run: (§3)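 Mouse septicemia screen: S. aureus grown to log phase, diluted in 5% mucin to give 90% mortality within 48 h, inoculum 1.98 × 10⁶ CFU/mouse, 0.5 mL intraperitoneal into female CD-1 mice (18−20 g). Six mice per group. Single 30 mg/kg oral gavage or 3 mg/kg IV dose 1 h post infection. Infection controls received sterile water vehicle. Survival recorded at 48 h.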

[10] = test system: Staphylococcus aureus; test: Antibacterial activity against Staphylococcus aureus ATCC 13709 infected in CD-1 mouse assessed as increase in survival at 30 mg/kg, po administered as single dose 1 hr post infection measured after 48 hrs post infection; type: functional; how it was run: as §3
[11] = test system: Staphylococcus aureus; test: Antibacterial activity against Staphylococcus aureus ATCC 13709 infected in po dosed CD-1 mouse assessed as increase in survival administered as single dose 1 hr post infection measured after 48 hrs post infection; type: functional; details: ATCC 13709, po, read-out: PD50
[12] = test system: Staphylococcus aureus; test: Antibacterial activity against methicillin-resistant Staphylococcus aureus VL-137; type: functional; how it was run: as §1
[13] = test system: Streptococcus pneumoniae; test: Antibacterial activity against Streptococcus pneumoniae SPN160; type: functional; how it was run: as §1
[14] = test system: Haemophilus influenzae; test: Antibacterial activity against Haemophilus influenzae 551; type: functional; how it was run: as §2
[15] = test system: Streptococcus pyogenes; test: Antibacterial activity against Streptococcus pyogenes; type: functional; how it was run: as §2
[16] = test system: Moraxella catarrhalis; test: Antibacterial activity against Moraxella catarrhalis; type: functional; how it was run: as §2
[17] = test system: Acinetobacter baumannii; test: Antibacterial activity against Acinetobacter baumannii; type: functional; how it was run: as §2
[18] = test system: Staphylococcus aureus; test: Antibacterial activity against methicillin-resistant Staphylococcus aureus VL-137 infected in neutropenic Balb/c mouse assessed as reduction in lung CFU at 50 mg/kg, po administered 2 and 12 hrs post infection measured 24 hrs post treatment; type: functional
How it was run: (§4)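 Female Balb/c mice (18−20 g) made neutropenic with IP cyclophosphamide, 150 and 100 mg/kg on days −4 and −1. Intranasal infection under light anesthesia. Treatment at 2 and 12 h post infection, oral 50 mg/kg/dose or IV 10 mg/kg/dose, six mice per group. At 24 h lungs were homogenized and plated on TSA (37 °C, 5% CO₂, overnight). Read-out is CFU/g lung.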

[19] = test system: Staphylococcus aureus; test: Antibacterial activity against methicillin-resistant Staphylococcus aureus VL-137 infected in neutropenic Balb/c mouse assessed as reduction in lung CFU at 10 mg/kg, iv administered 2 and 12 hrs post infection measured 24 hrs post treatment; type: functional; how it was run: as §4
[20] = test system: Streptococcus pneumoniae; test: Antibacterial activity against Streptococcus pneumoniae 1629 infected in immunocompetent CD-1 mouse infection model assessed as reduction in lung CFU at 30 mg/kg, po administered 5, 24 and 36 hrs post infection measured 48 hrs post treatment
[21] = Oral bioavailability in CD1 mouse at 30 mg/kg; type: ADME, organism-based; details: CD1, mouse, in vivo
[22] = Oral bioavailability in human; type: ADME, organism-based; details: in vivo

| SMILES | MIC [1] [µg/mL] | MIC [2] [µg/mL] | MIC [3] [µg/mL] | MIC [4] [µg/mL] | MIC [5] [µg/mL] | MIC [6] [µg/mL] | MIC [7] [µg/mL] | MIC [8] [µg/mL] | survival at 3 mg/kg [9] [%] | survival at 30 mg/kg [10] [%] | further results |
| --- | --- | --- | --- | --- | --- | --- | --- | --- | --- | --- | --- |
| CC(C)CCNc1cc(F)c2c(c1O)C(=O)C1=C(O)[C@]3(O)C(=O)C(C(N)=O)=C(O)[C@@H](N(C)C)[C@@H]3C[C@@H]1C2 | 0.25 (≈ 0.483 µM) | 0.5 (≈ 0.966 µM) | 0.13 (≈ 0.251 µM) | 2 (≈ 3.86 µM) | 4 (≈ 7.73 µM) | > 32 | > 32 | > 32 | 17 | 33 | ED50 [11]: > 60 mg/kg |
| CN(C)[C@@H]1C(O)=C(C(N)=O)C(=O)[C@@]2(O)C(O)=C3C(=O)c4c(O)c(NCC(C)(C)C)cc(F)c4C[C@H]3C[C@@H]12 | 0.25 (≈ 0.483 µM) | 2 (≈ 3.86 µM) | 0.25 (≈ 0.483 µM) | 4 (≈ 7.73 µM) | 16 (≈ 30.9 µM) | > 32 | > 32 | > 32 | – | – | – |
| CN(C)[C@@H]1C(O)=C(C(N)=O)C(=O)[C@@]2(O)C(O)=C3C(=O)c4c(O)c(CNCC(C)(C)C)cc(F)c4C[C@H]3C[C@@H]12 | 2 (≈ 3.76 µM) | 4 (≈ 7.52 µM) | 2 (≈ 3.76 µM) | 0.25 (≈ 0.47 µM) | 0.25 (≈ 0.47 µM) | 4 (≈ 7.52 µM) | 16 (≈ 30.1 µM) | 8 (≈ 15 µM) | – | – | – |
| CN(C)[C@@H]1C(O)=C(C(N)=O)C(=O)[C@@]2(O)C(O)=C3C(=O)c4c(O)c(CNC(=O)CNC(C)(C)C)cc(F)c4C[C@H]3C[C@@H]12 | 16 (≈ 27.8 µM) | > 32 | 16 (≈ 27.8 µM) | 0.5 (≈ 0.87 µM) | 4 (≈ 6.96 µM) | 32 (≈ 55.7 µM) | > 32 | > 32 | – | – | – |
| CN(C)[C@@H]1C(O)=C(C(N)=O)C(=O)[C@@]2(O)C(O)=C3C(=O)c4c(O)c(NC(=O)[C@@H]5CCCN5)cc(F)c4C[C@H]3C[C@@H]12 | 0.25 (≈ 0.459 µM) | 0.5 (≈ 0.918 µM) | 0.5 (≈ 0.918 µM) | 0.016 (≈ 0.0294 µM) | 0.016 (≈ 0.0294 µM) | 1 (≈ 1.84 µM) | 16 (≈ 29.4 µM) | 1 (≈ 1.84 µM) | 100 | 0 | – |
| CN(C)[C@@H]1C(O)=C(C(N)=O)C(=O)[C@@]2(O)C(O)=C3C(=O)c4c(O)c(NC(=O)CN5CCCC5)cc(F)c4C[C@H]3C[C@@H]12 [ERAVACYCLINE] | 0.016 (≈ 0.0286 µM) | 0.016 (≈ 0.0286 µM) | 0.016 (≈ 0.0286 µM) | 0.016 (≈ 0.0286 µM) | 0.016 (≈ 0.0286 µM) | 0.016 (≈ 0.0286 µM) | 1 (≈ 1.79 µM) | 0.125 (≈ 0.224 µM) | – | – | – |
| C[C@H]1COc2c(N3CCN(C)CC3)c(F)cc3c(=O)c(C(=O)O)cn1c23.C[C@H]1COc2c(N3CCN(C)CC3)c(F)cc3c(=O)c(C(=O)O)cn1c23.O [LEVOFLOXACIN] | – | – | – | – | – | – | – | – | – | – | MIC50 [12]: 16 µg/mL; MIC90 [12]: > 32 µg/mL; MIC50 [13]: 1 µg/mL; MIC90 [13]: 1 µg/mL; MIC [14]: 0.016 µg/mL; MIC50 [14]: 0.016 µg/mL; MIC90 [14]: 0.031 µg/mL; MIC50 [15]: 0.5 µg/mL; MIC90 [15]: 2 µg/mL; MIC50 [16]: 0.031 µg/mL; MIC90 [16]: 0.063 µg/mL; MIC50 [17]: 4 µg/mL; MIC90 [17]: 32 µg/mL |
| CC(=O)NC[C@H]1CN(c2ccc(N3CCOCC3)c(F)c2)C(=O)O1 [LINEZOLID] | – | – | – | – | – | – | – | – | – | – | MIC50 [12]: 2 µg/mL (≈ 5.93 µM); MIC90 [12]: 4 µg/mL (≈ 11.9 µM); MIC50 [13]: 1 µg/mL (≈ 2.96 µM); MIC90 [13]: 1 µg/mL (≈ 2.96 µM); MIC [14]: 8 µg/mL (≈ 23.7 µM); MIC50 [14]: 8 µg/mL (≈ 23.7 µM); MIC90 [14]: 16 µg/mL (≈ 47.4 µM); MIC [15]: 1 µg/mL (≈ 2.96 µM); MIC50 [15]: 1 µg/mL (≈ 2.96 µM); MIC90 [15]: 2 µg/mL (≈ 5.93 µM); MIC50 [16]: 8 µg/mL (≈ 23.7 µM); MIC90 [16]: 8 µg/mL (≈ 23.7 µM); log10CFU/g [18]: 2.46; log10CFU/g [19]: 1.29; log10CFU/g [20]: 3.56 |
| CN(C)[C@@H]1C(O)=C(C(N)=O)C(=O)[C@@]2(O)C(O)=C3C(=O)c4c(O)cccc4[C@@](C)(O)[C@H]3C[C@@H]12 [TETRACYCLINE] | 1 (≈ 2.25 µM) | > 32 | – | 0.25 (≈ 0.563 µM) | – | 2 (≈ 4.5 µM) | > 32 | 4 (≈ 9 µM) | 100 | 100 | ED50 [11]: 6.9 mg/kg; bioavailability [21]: 6.3%; bioavailability [22]: 50% |
